Experimental data published in publication PMC4229392 (Investigational new drugs, 2014).
“And” between values parts separate entries of the source, which are not always exact repeats. Identical values can stand only once. “Also recorded” adds a separate entry of the source.

What was measured:
[1] = Plasma pharmacokinetics of alisertib ECT; type: in vivo, human; conditions: for Tmax: human, plasma
How it was run: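 Adults with advanced non-haematologic cancers took oral enteric-coated tablets at 10–60 mg BID for 7 days, then 14 days off (21-day cycles). In cycle 1, plasma was sampled within 1 h before the morning dose and at 0.5–12 h post-dose on days 1 and 7. Further samples were taken 12–132 h after the day 7 evening dose. A validated LC-MS/MS assay and non-compartmental analysis were used. Geometric means were reported only for cohorts of at least 2 patients.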

[2] = Urine PK, renal clearance of alisertib; type: in vivo, human
How it was run: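 Urine was collected only from patients dosed at 40 mg BID or higher. Samples were taken pre-dose on day 1 and pooled over 0–12 h after the day 7 morning dose of the 7-day oral BID course. Renal clearance was derived from the day 7 collection in 12 patients (10 at 50 mg BID, 2 at 60 mg BID). Quantitation was by LC-MS/MS.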

[3] = test system: advanced, non-hematologic malignancies; experiment: Antitumor activity by RECIST version 1.1; type: in vivo, human
[4] = test system: patients with advanced, non-hematologic malignancies
[5] = cited from earlier work
[6] = test system: AAK inhibition in xenograft models; conditions: cited from earlier work
[7] = acidic solution; preclinical evaluations; cited from earlier work
[8] = steady-state (day 7), ECT, 20 mg BID (n = 3)
[9] = steady-state (day 7), ECT, 40 mg BID (n = 3)
[10] = steady-state (day 7), ECT, 50 mg BID (n = 11)
[11] = steady-state (day 7), ECT, 60 mg BID (n = 2)
[12] = human, in vivo, 7 days of each 21-day cycle

For COc1cc(Nc2ncc3c(n2)-c2ccc(Cl)cc2C(c2c(F)cccc2OC)=NC3)ccc1C(=O)O [alisertib], the “Overall mean peak/trough ratio” value ([1]; BID dosing, all doses) was 2.2, the “Geometric mean steady-state trough concentration” value ([1]; RP2D of 50 mg BID, ECT) was greater than 1 µM and the Accumulation ratio ([1]; following BID dosing, all doses) was 2.4. It also gave a Tmax ([1]; oral, 40 mg, Median Tmax (range), steady-state (day 7), ECT, 40 mg BID (n = 3)) of 3 h, a Tmax ([1]; oral, 50 mg, Median Tmax (range), steady-state (day 7), ECT, 50 mg BID (n = 11)) of 2.4 h and a Tmax ([1]; oral, 60 mg, Median Tmax (range), steady-state (day 7), ECT, 60 mg BID (n = 2)) of 2.8 h. The Tmax ([1]; po, Overall median Tmax, oral ECT, all doses, range 0–11) was roughly 3 h, the “Dose dependence of systemic exposure” value ([1]; steady-state (day 7), 10–60 mg BID) was “increased with increasing doses” and the “Mean accumulation ratio (SD)” value [1, 8] was 3.0 (1.0). The “Mean peak/trough ratio (SD)” value [1, 8] was 2.1 (0.7), the “Mean accumulation ratio (SD)” value [1, 9] was 2.3 (0.4) and the “Mean peak/trough ratio (SD)” value [1, 9] was 2.3 (1.4). The “Mean accumulation ratio (SD)” value [1, 10] was 2.2 (0.9), the “Mean peak/trough ratio (SD)” value [1, 10] was 2.3 (0.8) and the Mean accumulation ratio [1, 11] was 2.4. For the same compound, the Mean peak/trough ratio [1, 11] was 1.8, the “Renal clearance (in words)” value ([2]; in vivo) was “negligible” and the “Renal clearance as share of apparent oral clearance” value ([2]; urine 0 to 12 h postdose day 7, 12 patients (50 and 60 mg BID)) was “less than 0.1%”. The “Patients with stable disease” value ([3]; 16 response-evaluable patients) was “Nine patients achieved stable disease; also recorded: Nine patients had stable disease”, the “Responses by RECIST” value ([3]; 16 response-evaluable patients) was “No responses by RECIST were observed; also recorded: no complete or partial responses by RECIST were observed” and the “Patients completing treatment for symptomatic deterioration” value ([3]; N = 24) was 21%. For the same compound, the “Duration of stable disease, individual patients” value ([3]; censored observations (*)) was 3.98 months and 1.28 months and 5.45 months and 6.93 months, the “Duration of stable disease, individual patients” value ([3]; not censored) was 5.59 months and 2.56 months and 3.48 months and 3.15 months and 8.31 months and the “Patients with drug-related SAEs in the MTD cohort” value ([4]; 50 mg BID) was 4 patients. For the same compound, the “Patients who died during the first treatment cycle” value ([4]; 50 mg starting dose, not considered related to alisertib) was 2 patients, the “Maximum tolerated dose (MTD)” value ([4]; ECT, × 7 days in a 21-day cycle) was 50 mg BID and the “Patients in whom dose reductions were necessary” value ([4]; human, in vivo) was 21%. The “Patients who discontinued treatment due to AEs” value ([4]; human, in vivo) was 29%, the “Patients with any grade of drug-related central nervous system (CNS) AEs” value ([4]; human, in vivo) was 33% and the “Patients with cycle 1 dose-limiting toxicity (grade 4 febrile neutropenia)” value ([4]; human, in vivo) was 1 of 13. For the same compound, the “Patients with dose reduction for neutropenia” value ([4]; human, in vivo) was 13%, the “Patients with dose reduction for thrombocytopenia” value ([4]; human, in vivo) was 8% and the “Patients with drug-related CNS AE dizziness” value ([4]; human, in vivo) was 2 n. The “Patients with drug-related CNS AE hypersomnia” value ([4]; human, in vivo) was 5 n, the “Patients with drug-related CNS AE memory impairment” value ([4]; human, in vivo) was 3 n and the “Patients with drug-related grade 3 or higher gastrointestinal AEs” value ([4]; human, in vivo) was 25%. The “Patients with drug-related grade 3 or higher hematologic AEs” value ([4]; human, in vivo) was 50%, the “Patients with drug-related neutropenia” value ([4]; human, in vivo) was 50% and the “Patients with treatment-related fatigue” value ([4]; human, in vivo) was 33%. The “Alopecia, all-grade treatment-related AE” value ([4]; human, in vivo, 7 days) was 10 (42) n (%), the “Anemia, all-grade treatment-related AE” value ([4]; human, in vivo, 7 days) was 3 (13) n (%) and the “Decreased appetite, all-grade treatment-related AE” value ([4]; human, in vivo, 7 days) was 5 (21) n (%). The “Diarrhea, all-grade treatment-related AE” value ([4]; human, in vivo, 7 days) was 10 (42) n (%), the “Diarrhea, grade ≥3 treatment-related AE” value ([4]; human, in vivo, 7 days) was 2 (8) n (%) and the “Fatigue, all-grade treatment-related AE” value ([4]; human, in vivo, 7 days) was 8 (33) n (%). For the same compound, the “Fatigue, grade ≥3 treatment-related AE” value ([4]; human, in vivo, 7 days) was 2 (8) n (%), the “Febrile neutropenia, all-grade treatment-related AE” value ([4]; human, in vivo, 7 days) was 3 (13) n (%) and the “Febrile neutropenia, grade ≥3 treatment-related AE” value ([4]; human, in vivo, 7 days) was 3 (13) n (%). For the same compound, the “Hypersomnia, all-grade treatment-related AE” value ([4]; human, in vivo, 7 days) was 5 (21) n (%), the “Leukopenia, grade ≥3 treatment-related AE” value ([4]; human, in vivo, 7 days) was 9 (38) n (%) and the “Memory impairment, all-grade treatment-related AE” value ([4]; human, in vivo, 7 days) was 3 (13) n (%). For the same compound, the “Nausea, grade ≥3 treatment-related AE” value ([4]; human, in vivo, 7 days) was 2 (8) n (%), the “Neutropenia, all-grade treatment-related AE” value ([4]; human, in vivo, 7 days) was 12 (50) n (%) and the “Neutropenia, grade ≥3 treatment-related AE” value ([4]; human, in vivo, 7 days) was 11 (46) n (%). For the same compound, the “Oral candidiasis, all-grade treatment-related AE” value ([4]; human, in vivo, 7 days) was 4 (17) n (%), the “Recommended phase 2 dose (RP2D)” value ([4]; human, in vivo, 7 days) was 50 mg BID and the “Severity of CNS AEs (hypersomnia, memory loss, dizziness)” value ([4]; human, in vivo, 7 days) was 1–2 grade. For the same compound, the “Stomatitis, all-grade treatment-related AE” value ([4]; human, in vivo, 7 days) was 10 (42) n (%), the “Stomatitis, grade ≥3 treatment-related AE” value ([4]; human, in vivo, 7 days) was 2 (8) n (%) and the “Thrombocytopenia, all-grade treatment-related AE” value ([4]; human, in vivo, 7 days) was 4 (17) n (%). For the same compound, the “Vomiting, all-grade treatment-related AE” value ([4]; human, in vivo, 7 days) was 5 (21) n (%), the “Vomiting, grade ≥3 treatment-related AE” value ([4]; human, in vivo, 7 days) was 2 (8) n (%) and the “Leukopenia, all-grade treatment-related AE” value [4, 12] was 10 (42) n (%). The “Nausea, all-grade treatment-related AE” value [4, 12] was 10 (42) n (%), the “Tolerability of dose level” value ([4]; in vivo) was “poorly tolerated” and the “Estimated relative bioavailability (geometric mean ratio of steady state alisertib AUC0-τ) of ECT in reference to PIC” value ([5]; 40 mg BID for 7 days, n = 14, 90% CI: 74.4–108.8%) was 90%. For the same compound, the “Systemic exposures of ECT formulation compared with PIC formulation” value ([5]; relative bioavailability analysis of phase 1 data) was “generally similar”, the “Concentration associated with saturating levels of pharmacodynamic (PD) activity” value ([6]; murine xenograft studies) was 1 µM and the “Concentration associated with AAK inhibition and antitumor activity” value ([6]; preclinical xenograft models) was 1 µM. The “Solubility (in words)” value [7] was “reduced solubility in acidic solution”.
